Experimental data: ChEMBL document CHEMBL1121571, “Cytotoxic and antitumor properties of bleomycin and several of its metal complexes” (J Med Chem, 1980)

What was measured:
Format in all cases: functional, organism-based
Mus musculus [1] = species on record: Mus musculus; test: Tested for the inhibition of DNA synthesis against blenoxane at 10 nm of drug/mg of cell protein in mice; parameters: scale not given: the % may be the effect or the level left
Summary of the method: (§1)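 Ehrlich ascites cells from a donor mouse, in fresh MEM at 5 × 10⁶ cells/mL, were exposed to drug for 60 min at 37 °C with gentle shaking. They were then washed once, resuspended in fresh MEM and given [³H]thymidine (final thymidine about 8.6 × 10⁻⁸ M) for 20 min. DNA synthesis was read as perchloric acid-precipitable label. Values are % of control ± SD over three trials.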

Mus musculus [2] = species on record: Mus musculus; test: Tested for the inhibition of DNA synthesis against blenoxane at 4 nm of drug/mg of cell protein in mice; parameters: scale not given: the % may be the effect or the level left
Summary of the method: (§2)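 Culture-adapted Ehrlich cells were incubated 60 min with […] (4 nmol/mg cell protein) in the presence of serum. [³H]dThd incorporation into DNA was measured at the end of the 60 min. Values are expressed relative to untreated control.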

Mus musculus [3] = species on record: Mus musculus; test: Tested for the inhibition of DNA synthesis against blenoxane at 40 nm of drug/mg of cell protein in mice; parameters: scale not given: the % may be the effect or the level left; summary of the method: as §1
Mus musculus [4] = species on record: Mus musculus; test: Tested for the inhibition of DNA synthesis against blenoxane at 80 nm of drug/mg of cell protein in mice; parameters: scale not given: the % may be the effect or the level left; summary of the method: as §1
Mus musculus [5] = species on record: Mus musculus; test: Tested for the thymidine uptake against blenoxane at 10 nm of drug/mg of cell protein in mice; summary of the method: as §1
Mus musculus [6] = species on record: Mus musculus; test: Tested for the thymidine uptake against blenoxane at 4 nm of drug/mg of cell protein in mice
Mus musculus [7] = species on record: Mus musculus; test: Tested for the thymidine uptake against blenoxane at 40 nm of drug/mg of cell protein in mice; summary of the method: as §1
Mus musculus [8] = species on record: Mus musculus; test: Tested for the thymidine uptake against blenoxane at 80 nm of drug/mg of cell protein in mice; summary of the method: as §1
Mus musculus [9] = species on record: Mus musculus; test: Tested for the inhibition of DNA synthesis against cu-blenoxane at 10 nm of drug/mg of cell protein in mice; parameters: scale not given: the % may be the effect or the level left; summary of the method: as §1
Mus musculus [10] = species on record: Mus musculus; test: Tested for the inhibition of DNA synthesis against cu-blenoxane at 4 nm of drug/mg of cell protein in mice; parameters: scale not given: the % may be the effect or the level left; summary of the method: as §2
Mus musculus [11] = species on record: Mus musculus; test: Tested for the inhibition of DNA synthesis against cu-blenoxane at 40 nm of drug/mg of cell protein in mice; parameters: scale not given: the % may be the effect or the level left; summary of the method: as §1
Mus musculus [12] = species on record: Mus musculus; test: Tested for the inhibition of DNA synthesis against cu-blenoxane at 80 nm of drug/mg of cell protein in mice; parameters: scale not given: the % may be the effect or the level left; summary of the method: as §1
Mus musculus [13] = species on record: Mus musculus; test: Tested for the thymidine uptake against cu-blenoxane at 10 nm of drug/mg of cell protein in mice; summary of the method: as §1
Mus musculus [14] = species on record: Mus musculus; test: Tested for the thymidine uptake against cu-blenoxane at 4 nm of drug/mg of cell protein in mice
Mus musculus [15] = species on record: Mus musculus; test: Tested for the thymidine uptake against cu-blenoxane at 40 nm of drug/mg of cell protein in mice; summary of the method: as §1
Mus musculus [16] = species on record: Mus musculus; test: Tested for the thymidine uptake against cu-blenoxane at 80 nm of drug/mg of cell protein in mice; summary of the method: as §1

BLEOMYCIN
Control (Mus musculus [1]): 66.1% | Control (Mus musculus [2]): 67.9% | Control (Mus musculus [3]): 56.4% | Control (Mus musculus [4]): 40.1% | Control (Mus musculus [5]): 79.1% | Control (Mus musculus [6]): 86% | Control (Mus musculus [7]): 69.8% | Control (Mus musculus [8]): 61.9%

cu-blenoxane
Control (Mus musculus [9]): 61.5% | Control (Mus musculus [10]): 86.8% | Control (Mus musculus [11]): 55.3% | Control (Mus musculus [12]): 51.3% | Control (Mus musculus [13]): 83.5% | Control (Mus musculus [14]): 94.9% | Control (Mus musculus [15]): 71.2% | Control (Mus musculus [16]): 68.4%
